Data taken from ChEMBL document CHEMBL1130314, “Examination of the role of the acidic hydrogen in imparting selectivity of 7-(aminosulfonyl)-1,2,3,4-tetrahydroisoquinoline (SK&F 29661) toward inhibition of phenylethanolamine N-methyltransferase vs the alpha 2-adrenoceptor” (J Med Chem, 1997).

What was measured:
[1] = Dissociation constant was determined; assay type: physicochemical
[2] = target: T1, Adrenergic receptor alpha-2 (Rattus norvegicus, UniProt P22086+P19328+P22909); experiment: Inhibition of [3H]clonidine binding to Alpha-2 adrenergic receptor; assay type: protein assay
T1 sequence (P22086 whole entry): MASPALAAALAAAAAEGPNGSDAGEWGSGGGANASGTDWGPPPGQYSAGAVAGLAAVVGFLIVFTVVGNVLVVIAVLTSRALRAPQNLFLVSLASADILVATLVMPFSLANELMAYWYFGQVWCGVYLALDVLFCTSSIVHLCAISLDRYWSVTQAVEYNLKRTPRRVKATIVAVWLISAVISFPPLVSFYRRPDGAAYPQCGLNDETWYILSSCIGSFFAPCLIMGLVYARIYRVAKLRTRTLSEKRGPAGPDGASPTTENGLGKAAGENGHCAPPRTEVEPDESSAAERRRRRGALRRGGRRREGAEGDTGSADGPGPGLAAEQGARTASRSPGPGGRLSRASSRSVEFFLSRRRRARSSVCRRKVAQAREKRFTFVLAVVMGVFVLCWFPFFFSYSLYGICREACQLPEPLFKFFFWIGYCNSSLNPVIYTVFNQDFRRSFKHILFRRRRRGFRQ
T1 sequence (P19328 whole entry): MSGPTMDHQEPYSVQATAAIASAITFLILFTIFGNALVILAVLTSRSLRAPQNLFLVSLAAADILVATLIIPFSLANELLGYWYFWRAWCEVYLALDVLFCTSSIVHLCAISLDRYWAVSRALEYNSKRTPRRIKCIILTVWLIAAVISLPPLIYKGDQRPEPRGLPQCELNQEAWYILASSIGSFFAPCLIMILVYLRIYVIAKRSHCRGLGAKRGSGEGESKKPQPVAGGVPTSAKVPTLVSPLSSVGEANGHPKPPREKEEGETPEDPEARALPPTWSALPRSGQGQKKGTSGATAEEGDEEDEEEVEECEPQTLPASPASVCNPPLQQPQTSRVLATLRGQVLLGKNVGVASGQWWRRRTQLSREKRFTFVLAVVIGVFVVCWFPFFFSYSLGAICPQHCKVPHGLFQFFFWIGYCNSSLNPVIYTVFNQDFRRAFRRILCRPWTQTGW
T1 sequence (P22909 whole entry): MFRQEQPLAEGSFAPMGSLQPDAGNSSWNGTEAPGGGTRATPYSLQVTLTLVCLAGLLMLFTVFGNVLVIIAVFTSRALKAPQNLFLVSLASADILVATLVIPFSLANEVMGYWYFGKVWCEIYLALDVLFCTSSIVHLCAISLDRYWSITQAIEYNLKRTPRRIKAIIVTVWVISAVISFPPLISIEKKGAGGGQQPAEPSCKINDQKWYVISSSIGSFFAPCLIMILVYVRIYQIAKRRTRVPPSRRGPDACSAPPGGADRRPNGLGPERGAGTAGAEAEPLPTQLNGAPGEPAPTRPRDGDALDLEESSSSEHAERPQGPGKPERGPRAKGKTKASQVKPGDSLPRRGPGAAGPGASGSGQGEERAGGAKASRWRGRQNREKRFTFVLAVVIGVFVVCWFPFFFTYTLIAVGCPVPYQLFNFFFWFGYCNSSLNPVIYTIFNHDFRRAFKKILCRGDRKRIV
Summary of the method: (§1)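 Cortex from male Sprague-Dawley rats, homogenized and washed three times by centrifugation (50000g) in 50 mM Tris·HCl pH 7.7. Incubated with 4.0 nM (final) [3H]clonidine for 30 min at 25 °C. Bound ligand collected by rapid filtration and counted. Nonspecific binding defined with 2 µM phentolamine. Quadruplicates at 5 inhibitor concentrations over a 16-fold range.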

[3] = target: T2, Phenylethanolamine N-methyltransferase (Bos taurus, UniProt P10938); experiment: Inhibition of Phenylethanolamine N-methyl-transferase (PNMT)
T2 sequence (P10938 whole entry): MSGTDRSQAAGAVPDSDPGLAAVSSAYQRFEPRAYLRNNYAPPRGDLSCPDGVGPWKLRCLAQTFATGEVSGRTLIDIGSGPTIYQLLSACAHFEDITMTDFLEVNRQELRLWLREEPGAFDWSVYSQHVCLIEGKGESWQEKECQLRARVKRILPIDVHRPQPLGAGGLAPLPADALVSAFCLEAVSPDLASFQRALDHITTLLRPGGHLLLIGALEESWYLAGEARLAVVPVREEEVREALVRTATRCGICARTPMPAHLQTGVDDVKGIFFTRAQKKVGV
Summary of the method: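 Bovine adrenal PNMT, purified through isoelectric precipitation. Radiochemical assay in phosphate buffer pH 8.0 with unlabeled AdoMet plus [methyl-3H]AdoMet, with phenylethanolamine as the variable substrate. Incubated 30 min at 37 °C, then quenched with borate pH 10.0. Product extracted into toluene–isoamyl alcohol (7:3) and scintillation counted. Duplicates at three inhibitor concentrations over a 5-fold range. Ki from hyperbolic fit; mode checked by 1/V vs 1/S plots.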

[4] = Selectivity was expressed as the ratio is Ki of alpha 2-Adrenoceptor to tht of PNMT
[5] = Selectivity was expressed as the ratio is Ki of alpha 2-Adrenoceptor to that of PNMT
[6] = target: T1, Adrenergic receptor alpha-2; experiment: Ability to inhibit binding of [3H]clonidine at the Alpha-2 adrenergic receptor; assay type: protein assay; summary of the method: as §1

SMILES | pKa [1] | Ki [2] [µM] | Ki [3] [µM] | Selectivity ratio [4] | Selectivity ratio [5] | Ki [6] [µM]
Oc1ccc2c3c(ccc2c1)CCNC3 | 10 | 0.078 | 0.98 | 0.08 | – | –
COc1ccc2c(CN)cccc2c1 | – | 4.6 | 15 | 0.31 | – | –
COc1ccc2c3c(ccc2c1)CCNC3 | – | 0.84 | 1.4 | 0.6 | – | –
O=S(=O)(Nc1ccc(Cl)cc1)c1ccc2c(c1)CNCC2 | 7.8 | 6.3 | 2.6 | 2.4 | – | –
Oc1ccc2c(c1)CNCC2 | 10 | 2.2 | – | – | 0.85 | –
NCc1cccc2cc(O)ccc12 | 10 | 2.1 | 8.4 | 0.25 | – | –
CS(=O)(=O)Nc1ccc2c(c1)CNCC2 | 9 | 11 | 48 | 0.23 | – | –
CS(=O)(=O)N(c1ccc2c(c1)CNCC2)S(C)(=O)=O | – | 190 | 4500 | 0.042 | – | –
CNS(=O)(=O)c1ccc2c(c1)CNCC2 | 11.4 | 130 | 4.6 | 28 | – | –
Clc1ccc2c(c1Cl)CNCC2 | – | – | 0.2 | – | – | […]
NCc1cccc2ccccc12 | – | 1.6 | 4.7 | 0.34 | – | –
CS(=O)(=O)NCc1ccc2c(c1)CNCC2 | 11.9 | 18 | 330 | 0.055 | – | –
